This is a sample that favours compounds with a hit; in the whole collection about 2.5% have one here.
Granule exo inh: lytic granule exocytosis inhibition | TALL-104 LAMP-1 surface exposure, flow cytometry; cells stimulated with thapsigargin and PMA | inhibition, % at 10 µM | 0.66% of 360,000 active | AID 651702;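 active means inhibition above about 55%, limit read from the data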
MC4R barr agon: human MC4R agonism via beta-arrestin; 0.98% of 360,000 active; U2OS MC4R beta-arrestin complementation, luminescence; percent of melanotan II response, DMSO zero; P32245; activation, % at 8.9 µM;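 active means activation above a per-plate cutoff, the mean activation of sample wells on that plate plus 3 SD, cut at about 8% in these data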
NTR1 ag: activates human neurotensin receptor 1 | P30989 | NTR1-U2OS beta-arrestin-GFP spot imaging, agonist mode | activation, % at 20 µM | 0.17% of 330,000 active;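 active means activation at or above 40% of the spot to cytoplasm intensity ratio, with at least 20 cells analyzed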
sPLA2-III inh: Inhibits HGIII-sPLA2 liposome hydrolysis, primary screen; Q9NZ20; QFRET BODIPY PC-A2 liposome hydrolysis, fluorescence; inhibition, % at 12.2 µM; 0.56% of 370,000 active; AID 743126;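 active means inhibition above mean plus 3 SD of compounds lying within the high and low control bounds, cut at about 19% in these data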
Target sequence (Q9NZ20 whole entry, looked up): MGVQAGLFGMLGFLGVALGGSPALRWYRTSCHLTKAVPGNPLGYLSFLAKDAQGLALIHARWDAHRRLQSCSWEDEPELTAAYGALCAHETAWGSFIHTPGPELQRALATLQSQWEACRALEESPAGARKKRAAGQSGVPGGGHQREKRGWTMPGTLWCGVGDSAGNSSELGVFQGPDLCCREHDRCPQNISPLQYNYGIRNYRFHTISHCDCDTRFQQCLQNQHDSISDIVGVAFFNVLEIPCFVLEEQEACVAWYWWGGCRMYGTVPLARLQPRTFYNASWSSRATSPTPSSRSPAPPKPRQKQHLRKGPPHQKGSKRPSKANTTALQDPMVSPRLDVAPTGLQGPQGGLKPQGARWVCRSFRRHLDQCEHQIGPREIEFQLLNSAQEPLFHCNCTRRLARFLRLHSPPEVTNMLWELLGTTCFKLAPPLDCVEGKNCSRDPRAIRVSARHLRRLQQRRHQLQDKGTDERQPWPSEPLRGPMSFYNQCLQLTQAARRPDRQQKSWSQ
Bfl-1 A1 inh: inhibitors of the anti-apoptotic protein A1, read as caspase activation | MEF A1-2A-BIM cells, Caspase-Glo 3/7 luminescence, 3 h; percent of clofoctol response, vehicle zero | caspase activation, % (no concentration beside the values) | 0.066% of 330,000 active | AID 2462;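 active means over half of replicate activation scores above 10%, or exactly half above 10 with the replicate mean above 10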
MC4R antagonist: human MC4R antagonism in cAMP assay; P32245; MC4R-expressing cells, MTII-stimulated cAMP, LANCE TR-FRET; inhibition, % at 6.5 µM; 0.48% of 360,000 active; AID 540295;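 active means inhibition above its plate's cutoff, the mean of tested wells on that plate plus 3 SD, cut at about 29% in these data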
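material = U2OS cells stably expressing human melanocortin 4 receptor (MC4R) | also added = Melanotan II challenge | dosing = single nominal compound dose of 6.5 µM | detection = TR-FRET with Eu-cAMP and labeled anti-cAMP, 671 nm | replication = singlicate | timing = compound 30 min, challenge 1 h, detection 1 h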
Each line names hits and unclear results; the compound was inactive in the other large screens.

COc1ccc(C(=O)NNC(=O)CSc2nnc(-c3cccnc3)o2)cc1	none
CC(=O)C(=Nc1ccc(Cl)cc1Cl)NNc1cccc(Cl)c1	Granule exo inh 85
O=C(OCc1ccccc1)[C@H](Cc1ccccc1)NC(=O)[C@@H]1CC=C[C@@H]2CCN(C3CCCCC3)C(=O)[C@@H]21	none (no result: Granule exo inh, MC4R barr agon, NTR1 ag, Bfl-1 A1 inh, MC4R antagonist)
CSC[C@@H]1NC(=S)N(c2ccc(C)cc2)C1=O	Bfl-1 A1 inh 23
O=C(/C=C\c1ccc(-c2ccccc2)o1)c1ccccc1	Granule exo inh 86.2
COc1ccc(C)c2sc(N(CCCN(C)C)C(=O)c3ccc(S(=O)(=O)N4CCc5ccccc5C4)cc3)nc12	MC4R barr agon 36.7 (no result: NTR1 ag)
COc1ccc(S(=O)(=O)Oc2ccc3ccccc3c2)cc1	none
C=CCn1c(Cc2cccs2)nnc1SCC(=O)Nc1ccc(OCc2ccccc2)cc1	none (no result: Granule exo inh, MC4R barr agon, NTR1 ag, Bfl-1 A1 inh, MC4R antagonist)
COC(=O)c1ccc(COC(=O)c2ccc(S(=O)(=O)N3CCC(C)CC3)cc2)o1	none
CCOc1ccccc1OCCC(=O)N1CCN(S(=O)(=O)c2ccccc2[N+](=O)[O-])CC1	Bfl-1 A1 inh 21.0
CS(=O)(=O)Nc1cccc(NC(=O)c2cccc3c(-c4ccc(F)c(F)c4)coc23)c1	none (no result: NTR1 ag, Bfl-1 A1 inh)
C=C(C)COc1ccc(-c2[nH]ncc2-c2ccccc2OC)c(O)c1	MC4R barr agon 9.2
COc1ccccc1C(=O)COC(=O)c1c(-c2ccccc2)noc1C	none
Cc1cc(NC(=O)CSc2ccc(Cl)cc2)no1	none
Cc1ccc(CCNC(=O)c2cc(-c3ccncc3)nc3ccc(S(=O)(=O)N4CCOCC4)cc23)cc1	Bfl-1 A1 inh 6.4
COc1ccc(C(=O)Nc2ccc(Nc3ccccc3)cc2)cc1Br	MC4R barr agon 9.4
Cn1nnnc1Sc1ncnc2scc(-c3cnc(N)nc3)c12	none (no result: Granule exo inh, MC4R barr agon, NTR1 ag, Bfl-1 A1 inh, MC4R antagonist)
C#CCOCCOCCOCCNc1nc(N2CCN(C(=O)CCCCCCCCCCNC(=O)[C@@H](CCSC)n3cc(CCO)nn3)CC2)nc(N2CCN(C(=O)CCCCCCCCCCNC(=O)[C@H](CCCN=C(N)N)n3cc(C[C@@H](C)CC)nn3)CC2)n1	MC4R antagonist 60.0 (no result: sPLA2-III inh)
CCN(CC)CCC(=O)Nc1cccc2c1C(=O)c1ccccc1C2=O	Granule exo inh 56.4
CC1(C)OC1(C#N)c1ccccc1 (stereo not given)	none (no result: NTR1 ag, Bfl-1 A1 inh)
Cc1cc(N/N=C/c2ccc(O)cc2)c2cccc(C)c2n1	none
C=C(C)COc1ccc(-c2[nH]ncc2Oc2ccccc2OC)c(O)c1	MC4R barr agon 8.9
C/C(CCc1ccccc1)=N\NC(=S)NCCc1ccccc1	Granule exo inh 90.8
CC(C)NC(=O)N[C@@H]1C[C@@H]2O[C@H](CO)CC[C@@H]2O[C@@H]1CCc1ccc(-c2ccccc2F)cc1	none (no result: Granule exo inh, MC4R barr agon, NTR1 ag, Bfl-1 A1 inh, MC4R antagonist)
Cc1ccc(C(=O)OC(C(=O)Nc2ccc(Cl)cc2C(F)(F)F)c2ccccc2)cc1 (stereo not given)	MC4R barr agon 9.5
COc1ccc(N=C2S/C(=C\c3ccc(Cl)c([N+](=O)[O-])c3)C(=O)N2CCN(C)C)cc1	Granule exo inh 73
COc1ccc(-c2ccc3c(c2)S(=O)(=O)c2cccc(C(=O)NCc4cccc(OC(F)(F)F)c4)c2C3=O)cc1OC	Bfl-1 A1 inh 38.7 (no result: sPLA2-III inh)
Fc1ccc(C2=NOC(c3nnc(-c4ccccc4)o3)C2)cc1 (stereo not given)	none
COc1ccc(CN2CCC[C@]3(N[C@H](c4ccc(OC)cc4)[C@@H]4C(=O)N(Cc5ccccc5)C(=O)[C@@H]43)C2=O)cc1	none (no result: NTR1 ag, Bfl-1 A1 inh)
CCOc1cc(/C=C2/C(=O)ON=C2C)ccc1OCc1ccccc1F	Granule exo inh 77.9, NTR1 ag 74.7
Cc1cccc(Nc2nc(-c3ccc(O)cc3O)cs2)n1	MC4R barr agon 9.4
C=CCN(C)CC#CCCCCl	none (no result: Granule exo inh, MC4R barr agon, NTR1 ag, Bfl-1 A1 inh, MC4R antagonist)
CN1/C(=C/C=C/c2n(C)c3cc([N+](=O)[O-])c([N+](=O)[O-])cc3[n+]2C)C(C)(C)c2ccccc21	sPLA2-III inh 47.8 (no result: NTR1 ag, Bfl-1 A1 inh)
COC(=O)[C@]12C[C@H](CC(=O)NCc3ccccc3)C(=O)N(CCc3ccc(OC)c(OC)c3)C1=C[C@H](COCc1ccccc1)O[C@@H]2C	none (no result: Granule exo inh, MC4R barr agon, NTR1 ag, Bfl-1 A1 inh, MC4R antagonist)
O=C(CCl)Nc1ccc(-c2ccccc2)cc1	MC4R barr agon 9.1
COC(=O)c1ccc(NC(=O)CN(C)S(=O)(=O)c2ccc(OC)c(C)c2)cc1	MC4R barr agon 8.3
CCC(C(=O)OCC(=O)Nc1ccc(SC(F)F)cc1)c1ccccc1 (stereo not given)	Granule exo inh 73 (no result: NTR1 ag, Bfl-1 A1 inh)
Cc1ccc2nc(C)cc(Nc3ccc([N+](=O)[O-])cc3)c2c1	Granule exo inh 83 (no result: NTR1 ag)
CCC(c1c[nH]c2ccccc12)c1cn(C)c2ccccc12 (stereo not given)	none (no result: Granule exo inh, MC4R barr agon, NTR1 ag, Bfl-1 A1 inh, MC4R antagonist)
Cc1cccc(CNC(=O)NC2CCCCN(Cc3cccc(Cl)c3)C2=O)c1 (stereo not given)	none (no result: Granule exo inh, MC4R barr agon, NTR1 ag, Bfl-1 A1 inh, MC4R antagonist)
CCO[C@@H]1OC(C(=O)NC2CC2)=C[C@H](c2c[nH]c3ccccc23)[C@H]1CCCO	none
O=C(CCN1CCCCC1)c1ccccc1	none
CC(=O)C1=C(C)N(Cc2ccc(F)cc2)C(=S)NC1c1cccc(Cl)c1 (stereo not given)	none (no result: Granule exo inh, MC4R barr agon, NTR1 ag, Bfl-1 A1 inh, MC4R antagonist)
CC(c1ccc(O)cc1)(c1ccc(O)cc1)c1ccc(CCBr)cc1	MC4R barr agon 17.7
CC(=O)C1=C(C)N(CC(C)C)C(=S)NC1c1cccc(Cl)c1 (stereo not given)	none (no result: Granule exo inh, MC4R barr agon, NTR1 ag, Bfl-1 A1 inh, MC4R antagonist)
CC[C@H](C)Cc1cn([C@@H](CCCN=C(NC(=O)OC(C)(C)C)NC(=O)OC(C)(C)C)C(=O)NCCCCCCCCCCC(=O)N2CCN(C(=O)OC(C)(C)C)CC2)nn1	NTR1 ag 44.9 (no result: sPLA2-III inh)
CC(=O)Oc1ccc(N(C(C)=O)S(=O)(=O)c2ccc(C)cc2C)c2ccccc12	none
Cc1ccc(NC(=O)Nc2nnc(Cc3ccc([N+](=O)[O-])cc3)s2)cc1	MC4R barr agon 9.3
O=C(NCc1ccccc1Cl)c1cccc2c1C(=O)c1ccc(-c3ccc(OC(F)(F)F)cc3)cc1S2(=O)=O	Bfl-1 A1 inh 10.4 (no result: sPLA2-III inh)
CCc1cc2c(=O)c(-c3cnn(-c4ccccc4)c3)c(C)oc2cc1OCC(=O)Nc1ccc(F)c(F)c1	none
Cc1ccc(-c2cc(Cc3ccc(N(C)C)cc3)c(=O)[nH]n2)cc1	none
CN(Cc1ccccc1)C(=O)OCc1cn(Cc2c(F)cccc2F)nn1	none (no result: Granule exo inh, MC4R barr agon, NTR1 ag, Bfl-1 A1 inh, MC4R antagonist)
Cc1cc([N+](=O)[O-])ccc1NC(=O)c1cc2ccccc2o1	none
O=C(CN1C(=O)S/C(=C\c2ccc(Cl)cc2)C1=O)NNC(=O)c1ccccc1O	sPLA2-III inh 44 (no result: NTR1 ag)
CCOC(=O)c1ccc(S(=O)(=O)N2CCC(C(=O)NCC3COc4ccccc4O3)CC2)cc1 (stereo not given)	none (no result: NTR1 ag, Bfl-1 A1 inh)

Screening data (PubChem BioAssay)
